The source of these data is article PMC5456262 (Biochemistry, 2017).

Values joined by “and” are separate entries in the source; they are usually repeats but may differ in a detail not shown here. Equal entries are not always repeated.

For experiment [1], the target named is LacY mutant 32C/245C (I32C/N245C) (Escherichia coli, UniProt P02920, I32C/N245C). In words: biochemical. Type of experiment: binding.
Experiment [2] addresses LacY mutant 32C/245C (I32C/N245C) reconstituted into PL (Escherichia coli, UniProt P02920, I32C/N245C). Kind of experiment: biochemical. Type of experiment: binding.
In experiment [3] the target is LacY mutant 35C/245C (H35C/N245C) (Escherichia coli, UniProt P02920, H35C/N245C). In words: NPG binding to mutant 35C/245C solubilized in DDM, stopped-flow Trp151→NPG FRET.
The target of experiment [4] is I32C LacY (Escherichia coli, UniProt P02920, I32C). In words: NPG binding to control single-Cys mutant I32C, stopped-flow. The following applies: Figure S3.
Experiment [5] concerns the target H35C LacY (Escherichia coli, UniProt P02920, H35C). Kind of experiment: NPG binding to control single-Cys mutant H35C, stopped-flow. To be noted: Figure S3.
In experiment [6] the target is N245C LacY (Escherichia coli, UniProt P02920, N245C). Kind of experiment: NPG binding to control single-Cys mutant N245C, stopped-flow. To be noted: Figure S3.
Experiment [7] deals with LacY control mutants I32C, H35C, or N245C. Kind of experiment: Galactoside. Type of experiment: binding, Escherichia coli. The following applies: range over three control mutants, presence or absence of Cu^2+. In outline: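 Purified LacY single-Cys mutants were pretreated with CuSO4 (oxidizing) or 10 mM TCEP (reducing) for 10 min at room temperature, with stopped-flow final TCEP at 2 mM. Buffer was 50 mM NaPi pH 7.5, with 0.02% DDM for detergent-solubilized protein. Protein was preincubated 5 min with NPG at varied concentrations, then mixed by stopped-flow with 15 mM TDG. Trp151→NPG FRET was read at ex 295/em 340 nm, and single-exponential fits gave koff.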

The target in experiment [8] is mutant 32C/245C LacY–Nb9065 complex in PL (Escherichia coli, UniProt P02920, I32C/N245C). Type of experiment: binding.
The target of experiment [9] is WT LacY in PL. To be noted: cited from earlier work.
Where [10] appears, read: DDM, Cu^2+, directly measured NPG binding rates.
[11] abbreviates: Kd^app calculated = Kd(1 + kr/kf), DDM, cross-linked with Cu^2+.
The mark [12] stands for this setting: read-out: kon from two-step conformational selection fit.

The koff is a measure of how fast the partners let go of each other.

Sequence of LacY mutant 32C/245C (I32C/N245C) (P02920 whole entry I32C/N245C): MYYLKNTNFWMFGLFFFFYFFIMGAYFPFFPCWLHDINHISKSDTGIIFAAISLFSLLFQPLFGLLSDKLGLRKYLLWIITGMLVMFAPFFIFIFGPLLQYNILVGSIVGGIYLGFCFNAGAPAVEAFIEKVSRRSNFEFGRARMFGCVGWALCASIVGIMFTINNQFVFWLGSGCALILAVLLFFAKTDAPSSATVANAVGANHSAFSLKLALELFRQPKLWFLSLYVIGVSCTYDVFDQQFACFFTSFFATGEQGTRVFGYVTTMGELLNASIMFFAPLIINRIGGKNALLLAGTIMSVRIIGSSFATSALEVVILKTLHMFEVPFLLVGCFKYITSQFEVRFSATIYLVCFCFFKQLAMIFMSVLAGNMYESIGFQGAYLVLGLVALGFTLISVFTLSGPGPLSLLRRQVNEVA
Sequence of LacY mutant 32C/245C (I32C/N245C) reconstituted into PL (P02920 whole entry I32C/N245C): as above
Sequence of LacY mutant 35C/245C (H35C/N245C) (P02920 whole entry H35C/N245C): as the sequence (P02920 whole entry I32C/N245C) above, with C32I, H35C counted along it
Sequence of mutant 32C/245C LacY–Nb9065 complex in PL (P02920 whole entry I32C/N245C, one chain of several): as the sequence (P02920 whole entry I32C/N245C) above
Sequence of H35C LacY (P02920 whole entry H35C): as the sequence (P02920 whole entry I32C/N245C) above, with C32I, H35C, C245N counted along it
Sequence of N245C LacY (P02920 whole entry N245C): as the sequence (P02920 whole entry I32C/N245C) above, with C32I counted along it
Sequence of I32C LacY (P02920 whole entry I32C): as the sequence (P02920 whole entry I32C/N245C) above, with C245N counted along it

With `O=[N+]([O-])c1ccc(O[C@H]2O[C@H](CO)[C@H](O)[C@H](O)[C@H]2O)cc1` [NPG, 4-nitrophenyl α-D-galactopyranoside], the “kobs limit at high sugar concentrations” value in experiment [1] (setting [10]) and in [3] (setting [10]) was 40 to 50 s⁻¹ throughout. In addition, the “koff (rate of NPG displacement by excess TDG)” value in experiment [1] (DDM, cross-linked in the presence of Cu^2+) is 9.1 ± 0.9 s⁻¹. Further, the Kd in experiment [1] (setting [11]) was 68 µM; in [2], 7 ± 1 µM; in experiment [3] (setting [11]), 91 µM; in experiment [7], 3 to 17 µM; in experiment [8], 6 ± 2 µM; in [9] (WT LacY in PL) it was 11 µM. The kon was found to be 640000 ± 120000 M⁻¹ s⁻¹ in experiment [1] (setting [12]), 700000 ± 160000 M⁻¹ s⁻¹ in experiment [3] (setting [12]) and 3.7e+06 ± 200000 M⁻¹ s⁻¹ in experiment [8] (read-out: kon from concentration dependence of binding rates measured directly). Moreover, in experiment [2] (PL, cross-linked in the presence of Cu^2+, 400 μM NPG), the “sugar binding (NPG displacement)” value was “no sugar binding”. Further, the “kobs (NPG binding rate measured directly, independent of NPG concentration)” value in experiment [2] (PL, reducing conditions (TCEP), no Nb9065) is 2.2 ± 0.4 s⁻¹ and 2 s⁻¹. In addition, the koff in experiment [2] (read-out: koff (displacement rate)) is 24 ± 3 s⁻¹; in [7], 33 to 102 s⁻¹; in [9] (WT LacY in PL), 111 s⁻¹. Besides, the “kobs (sugar binding rate measured directly)” value in experiment [4] worked out at 20 s⁻¹; in experiment [5] it was 33 s⁻¹; in [6], 26 s⁻¹. Also, the “kon estimated from displacement experiments” value in [9] (WT LacY reconstituted into PL) is 1e+07 M⁻¹ s⁻¹. Further, the “kobs (sugar binding rate, independent of sugar concentration)” value in [9] (reconstituted WT LacY) is 21 s⁻¹.
